Compound activity from PubChem.
Compounds with a hit are over-represented: about 2.3% of the library has one in this group of screens.
Calpain2 inh: inhibitors of pig calpain II, primary screen, biochemical, fluorogenic peptide substrate, 1536-well; purified calpain II, 30 min; inhibition, % at 16 µM; 220,000 tested, 0.37% active; AID 1236, 2008;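 active means inhibition above about 50%, limit read from the data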
NPY-Y2 antag: NPY-Y2 receptor antagonists, primary screen, cell-based; NPY-Y2 expressing cells, antagonist mode; inhibition, % at 2.7 µM; 140,000 tested, 0.99% active;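 further: 0% = vehicle with agonist challenge and 100% = reference antagonist with challenge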
Target sequence (P49146 whole entry, looked up): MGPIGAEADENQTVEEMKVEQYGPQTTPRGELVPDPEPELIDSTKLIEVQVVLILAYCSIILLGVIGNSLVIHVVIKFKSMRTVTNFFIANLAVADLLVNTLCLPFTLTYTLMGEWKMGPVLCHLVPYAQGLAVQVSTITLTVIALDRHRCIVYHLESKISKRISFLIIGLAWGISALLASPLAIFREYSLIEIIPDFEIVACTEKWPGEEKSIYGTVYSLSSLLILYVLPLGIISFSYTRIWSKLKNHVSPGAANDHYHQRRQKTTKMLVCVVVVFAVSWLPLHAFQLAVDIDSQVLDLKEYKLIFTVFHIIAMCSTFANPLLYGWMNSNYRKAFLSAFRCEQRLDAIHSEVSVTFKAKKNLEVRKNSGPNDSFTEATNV
NPY1 pot ag: NPY-Y1 receptor potentiators or agonists, primary screen, cell-based | NPY-Y1 expressing cells, potentiator/agonist activation | activation, % at 3.6 µM | 220,000 tested, 0.37% active; in the data active means activation above about 33%, passing the limit was not always enough;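 further: cells stimulated with NPY at EC10 then isoproterenol at EC100; 0% = low agonist plus stimulus and 100% = saturating agonist plus stimulus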
NPY2 pot ag: NPY-Y2 potentiators or agonists, primary screen, cell-based; Neuropeptide Y receptor type 2 (Homo sapiens), P49146; cells expressing NPY-Y2, potentiator/agonist read-out; activation, % at 3.6 µM; 220,000 tested, 0.45% active; AID 1359, 2008; in the data active means activation above about 27%;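 further: cells stimulated with NPY near EC25 plus isoproterenol at EC100; 0% = vehicle plus submaximal agonist and 100% = vehicle plus saturating agonist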
NPY-Y1 antag: NPY-Y1 receptor antagonists, primary screen, cell-based; HEK293-CNG Y1 cells, membrane potential fluorescence; NPY at EC95, then isoproterenol; Neuropeptide Y receptor type 1 (Homo sapiens), P25929; 200,000 tested, 1% active; AID 1040, 2008; inhibition, % at 3.6 µM;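 active means inhibition above the campaign mean inhibition of all tested compounds plus 3 SD, cut at about 20% in these data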;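 further: 0% = DMSO wells given NPY plus isoproterenol and 100% = isoproterenol alone without NPY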
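material = HEK293 cells with Y1 receptor plus CNG channel | also added = NPY 25 nM then isoproterenol 1 µM plus Ro 20-1724 25 µM | schedule = dye 3 h, compound 60 min room temperature, stimulation 45 min | measured by = membrane potential fluorescence | benchmarks = high control isoproterenol alone, low control NPY with isoproterenol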
Tb hexokinase: Trypanosoma brucei hexokinase 1 inhibitors, primary screen, biochemical, G6PDH-coupled NADH absorbance, MLSCN library; 220,000 tested, 0.11% active; hexokinase 1 [Trypanosoma brucei]; recombinant TbHK1, G6PDH-coupled NADH A340; AID 1430, 2008; inhibition, % at 10 µM;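 active means inhibition of 50% or more in the single-dose primary screen; inactive means inhibition below 50%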
NPY1 antag conf: NPY-Y1 receptor antagonists, retest of hits, confirmation, HEK293-CNG cells, membrane potential fluorescence, triplicate. shares compounds with NPY-Y1 antag. cAMP; NPY challenge against isoproterenol-raised cAMP. inhibition, % at 3.6 µM. 1,200 tested, 21% active. AID 1254, 2008; in the data active means inhibition above about 20%;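 further: 0% = vehicle with agonist plus stimulus and 100% = stimulus alone without agonist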
NPY-Y2 antag ct: NPY-Y2 receptor antagonists, selectivity check, confirmation, counter-screen for NPY-Y1 antagonist project, HEK293-CNG cells, membrane potential fluorescence, triplicate; shares compounds with NPY-Y1 antag; antagonism; cells given NPY, then isoproterenol; inhibition, % at 3.6 µM; 1,200 tested, 28% active; AID 1255, 2008;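 further: 0% = DMSO with agonist challenge and 100% = reference antagonist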
The depositor's hits bear a star; · = no result shown. Unless noted, no stated cut-off is given here; in the data, active means inhibition above about 17%; inactive means the rest.

SMILES	Calpain2 inh	NPY-Y2 antag	NPY1 pot ag	NPY2 pot ag	NPY-Y1 antag	Tb hexokinase	NPY1 antag conf	NPY-Y2 antag ct
CCn1ncc([N+](=O)[O-])c1C(=O)Nc1c(C)nn(Cc2ccc(F)cc2)c1C	-13	·	2	-6	-4	-6	·	·
CCCCNC(=O)c1sc2nc(C)cc(COC)c2c1-n1cccc1	8	9	-44	-22	21*	5	20	12
O=C(O)CSc1nnnn1-c1ccccc1	-31	0	-24	-4	4	-4	·	·
C=CCNC(=O)c1onc(CSc2ccc(Cl)cc2)c1C(=O)O	9	10	-9	-24	22*	-2	15	11
O=C1N(Cc2cccc(Cl)c2)C[C@@H]2C[C@@H](c3ccco3)N3CCC[C@@]123	-38	·	3	-15	22*	2	12	6
O=C(CCl)c1ccc2c(c1)CCN2C(=O)C1CCCCC1	-56	·	7	5	1	-11	·	·
Cn1c(N)c(C(=O)COc2ccc(Cl)cc2Cl)c(=O)n(C)c1=O	-26	·	7	3	5	2	·	·
O=C(O)CSc1nc(-c2ccccc2)nc2c1oc1ccccc12	-33	9	10	-13	23*	40	5	7
CCCCNC(=S)N(Cc1c(C)noc1C)c1ccccc1	5	2	0	3	3	-7	·	·
COc1ccccc1NC(=S)N(Cc1ccccc1)Cc1cccs1	10	·	-3	2	27*	2	9	10
CCC/C=C(\CCC)C(NC(=O)OCC(C)C)c1ccc(C(=O)OC)cc1 (configuration not stated)	6	14	-41	-7	22*	2	27*	26*
c1ccc(-c2cc3c(ccc4nonc43)nn2)cc1	-9	-2	-3	-5	2	2	·	·
O=C(NC1CCCCC1)C(c1ccncc1)N(Cc1ccc2c(c1)OCO2)C(=O)c1cnsn1 (configuration not stated)	0	11	-24	-7	25*	-2	28*	17
CCOc1cc(/C=N/n2nnnc2N)ccc1OCc1c(C)no[n+]1[O-]	-14	7	0	-22	21*	-11	9	9
Cc1ccc(OCC(O)CN2CCN(c3ccccc3)CC2)cc1 (configuration not stated)	6	10	-15	-22	6	-6	·	·
N#Cc1nc(COc2ccccc2)oc1N1CCC(Cc2ccccc2)CC1	20	13	-72	-24	32*	18	21*	21*
CCc1cccc(CC)c1NC(=O)C(NS(=O)(=O)c1cccs1)c1ccccc1 (configuration not stated)	3	13	-41	7	23*	1	23*	10
COc1ccc(C(=O)CSc2ccc(-c3ccc(C)cc3)nn2)cc1	26	9	-5	4	25*	-3	7	6
O=C(O)C1C(c2ccccc2)C(C(=O)Oc2ccccc2)C1c1ccccc1 (configuration not stated)	-53	3	-5	-17	0	-11	·	·
CCCCN(C)C(=O)c1nc2ccccn2c1CN1CCN(C/C=C/c2ccccc2)CC1	-3	·	-2	-15	26*	-6	18	10
Cc1ccc(OCc2ccc(C(=O)NN)o2)c([N+](=O)[O-])c1	-10	·	17	-8	·	-12	·	·
CC(OC(=O)CC(NC(=O)c1ccccc1Cl)c1ccccc1)C(=O)Nc1cccc(Cl)c1Cl (configuration not stated)	31	9	-47	-16	30*	2	27*	17*
COc1ccc(CN(C)CC(=O)c2c(N)n(Cc3ccccc3)c(=O)n(C)c2=O)c(OC)c1	-10	14	-38	-3	24*	3	11	8
CC(C)CCNC(=O)C(CC(C)C)N(Cc1ccc2c(c1)OCO2)C(=O)c1snc(C(N)=O)c1N (configuration not stated)	-17	·	7	11	5	-3	·	·
COc1cc2cccc(OC)c(=O)c2c(OC)c1OC	21	·	-20	-11	-2	-13	·	·
SMILES	Calpain2 inh	NPY-Y2 antag	NPY1 pot ag	NPY2 pot ag	NPY-Y1 antag	Tb hexokinase	NPY1 antag conf	NPY-Y2 antag ct
C(/C=C/c1ccccc1)=N/N1CCN(c2ccccc2)CC1	-22	5	-1	-6	2	-10	·	·
CCN(CC)S(=O)(=O)c1ccc2[nH]cc(C(=O)NCCN3CCCCCC3)c(=O)c2c1	-85	-2	-19	-8	21*	-9	0	1
COC(=O)c1ccc(Cn2cnc3c(cnn3-c3ccc(C)c(C)c3)c2=O)o1	-17	17	-20	-17	27*	-1	12	9
CCOC(=O)c1cc(NC(=O)c2ccccc2)c(=O)n2c1oc1ccccc12	-247	·	-3	-10	-1	-9	·	·
COC(=O)/C=C1\N/C(=N\c2nc(C)cc(C)n2)N(c2ccc(C)c(C)c2)C1=O	11	-1	15	-3	0	-21	·	·
O=C(Nc1cccc(Cl)c1)OCc1cn(-c2ccc(Cl)cc2)nn1	4	7	0	3	20*	-1	8	12
COc1ccc2c(c1)C(C)=CC(C)(C)N2S(=O)(=O)c1ccc(Br)cc1	8	·	-15	-18	55*	14	27*	22*
CC(C)(CO)NC(=S)NCc1ccco1	9	·	-9	4	·	-1	·	·
CC(=O)Nc1c(NC(=O)CC#N)[nH]c2c(c1=O)c(=O)n(C)c(=O)n2C	-31	·	1	4	2	-6	·	·
CCCCNC(=O)CN1C(=O)NC2(CCCc3ccccc32)C1=O (configuration not stated)	22	-1	-10	-9	25*	1	0	0
CCn1nnc(-c2ccccc2NC(=O)c2ccc(-n3cnnn3)cc2)n1	-33	6	12	-6	23*	1	14	6
Cc1ccc(N/N=C(\C#N)C(=O)c2ccsc2)cc1	15	·	8	-1	·	4	·	·
O=C(NC(=S)NCCCN1CCOCC1)c1cccc2ccccc12	-22	·	-11	-13	3	-3	·	·
